Experimental data taken from PMC10173165 (Journal of Advanced Research, 2022).
Numbering of substitutions follows the chain as printed. Names may count otherwise. Ends that are not written are not given here.

Columns and labels:
NCI-N87 xenograft = assay: NCI-N87 tumor xenograft with IHC; assay type: in vivo, athymic nude mice
Procedure, shortened: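 Female athymic nude mice (5 weeks old) received 5 × 10^6 NCI-N87 cells s.c. in PBS into the right flank and were randomised at 90–100 mm3 (n = 5/group). Dosing was 4 mg/kg i.v. in DMAC/Tween80/saline (5:10:85), six times at 3-day intervals. Caliper volume (L × W2)/2 was followed to day 28. Paraffin tumour sections were stained for HER2 and Ki-67 (DAB), with IHC score = intensity × fraction (0–300) over 10 fields per sample.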

[1] = Genotoxicity safety assessment
[2] = Intravenous and oral pharmacokinetic profile; assay type: in vivo, ICR mice; conditions: male, ICR, mouse, plasma
[3] = molecular target: T1, (His)6-MED23_391–582 / FITC-ELF3_129–145 (Homo sapiens, UniProt Q9ULK4); assay: Fluorescence polarization assay; assay type: binding; conditions: negative control
T1 sequence (Q9ULK4 391-582): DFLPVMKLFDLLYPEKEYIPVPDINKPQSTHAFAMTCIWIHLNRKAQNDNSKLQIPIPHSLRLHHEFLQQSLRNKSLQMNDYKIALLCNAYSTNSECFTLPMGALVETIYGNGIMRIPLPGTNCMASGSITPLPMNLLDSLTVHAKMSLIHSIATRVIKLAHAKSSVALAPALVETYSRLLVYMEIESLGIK

Nluc-ELF3^WT = molecular target: T2, Nluc-ELF3^WT (human, UniProt P78545-1 1-371); assay: split reporter
T2 sequence: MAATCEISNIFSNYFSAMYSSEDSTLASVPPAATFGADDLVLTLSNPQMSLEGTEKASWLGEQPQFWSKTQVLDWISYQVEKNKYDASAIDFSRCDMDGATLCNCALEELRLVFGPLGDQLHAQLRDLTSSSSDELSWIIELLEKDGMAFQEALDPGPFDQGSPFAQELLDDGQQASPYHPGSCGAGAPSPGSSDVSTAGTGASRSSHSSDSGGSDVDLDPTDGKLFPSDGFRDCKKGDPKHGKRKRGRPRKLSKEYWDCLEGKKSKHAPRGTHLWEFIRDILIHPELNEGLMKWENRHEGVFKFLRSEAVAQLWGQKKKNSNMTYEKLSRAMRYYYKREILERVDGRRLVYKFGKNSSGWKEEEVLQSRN

(His)6-MED23_(391–582) = molecular target: T3, (His)6-MED23_(391–582) (human, UniProt Q9ULK4 391-582); assay: fluorescence polarisation
T3 sequence: T1 sequence (Q9ULK4 391-582)

[4] = 4 mg/kg IV, compared to untreated control

For `CC(=O)N1N=C(c2cccc(O)c2)CC1c1ccc(Cl)cc1` (stereo not drawn) [Compound 15], the Tumor growth (NCI-N87 xenograft; 4 mg/kg IV every 3 days) was “significant tumor growth retardation”, the “Decrease in proliferation marker Ki67 (IHC)” value (NCI-N87 xenograft; [4]) was 4.5 fold and the “Reduction of HER2 level in the tumor (IHC)” value (NCI-N87 xenograft; [4]) was 1.8 fold. For the same molecule, the Genotoxicity [1] was “no association of genotoxicity”, the half-life ([2]; iv) was 9.74 ± 2.76 h and the bioavailability ([2]; po) was 25.1%. It also gave a half-life ([2]; po) of 10.9 ± 11 h.

In the case of `COc1ccc(C2CC(c3ccccc3O)=NN2C(C)=O)c2ccccc12` (stereo not drawn) [Compound 18], the “Change of FP signal” value [3] is reported as “made no such changes”.

B1: Cluc-MED23_(391-462) (domain or fragment)
chain: DFLPVMKLFDLLYPEKEYIPVPDINKPQSTHAFAMTCIWIHLNRKAQNDNSKLQIPIPHSLRLHHEFLQQSL
With B1 the “fold change of luciferase activity vs control” value (Nluc-ELF3^WT) was 6 fold.

TSSSSDELSWIIELLEK (also: FITC label, position not given here) [FITC-labeled ELF3_(129–145) peptide]: binds ((His)6-MED23_(391–582)).

B2: Cluc-MED23_(391-582)^WT (domain or fragment)
chain: T1 sequence (Q9ULK4 391-582)
In the case of B2, the “fold change of luciferase activity relative to control” value (Nluc-ELF3^WT) is reported as 5.2 fold.

B3: Cluc-MED23_(391-582)^K397A (domain or fragment)
chain: T1 sequence (Q9ULK4 391-582) with K7A
In the case of B3, the “fold change of luciferase activity relative to control” value (Nluc-ELF3^WT) is reported as 4.8 fold.
